Results as given in ChEMBL document CHEMBL1681654, “Structure and activity relationship of 2-(substituted benzoyl)-hydroxyindoles as novel CaMKII inhibitors” (Bioorg Med Chem Lett, 2011).

Assay: Inhibition of recombinant CAMK2 expressed in Sf9 cells after 20 mins
Procedure, shortened: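 Baculovirus-expressed CaMKII from infected Sf9 cells (harvested day 3), purified on calmodulin affinity resin. Assayed in 25 mM Tris–HCl pH 7.5, 2 mM DTT, 10 mM MgCl₂, 0.1% CHAPS, 1 mM CaCl₂ with autocamtide-2 substrate, CaM and [γ-³³P]ATP (350–1500 cpm/pmol); 20 min, 30 °C. Reaction spotted onto P30 filtermat, washed with 75 mM phosphoric acid, counted by scintillation.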

IC50 [µM]	SMILES
8.8	Cc1ccc(C(=O)c2cc3cc(O)ccc3[nH]2)cc1
> 10	COc1ccc(C(=O)c2cc3cc(O)ccc3[nH]2)cc1
> 10	O=C(c1ccc(OC(F)(F)F)cc1)c1cc2cc(O)ccc2[nH]1
1.8	O=C(c1cc2cc(O)ccc2[nH]1)c1ccccc1Oc1ccccc1
0.61	O=C(c1ccc(Oc2ccccc2)cc1)c1cc2cc(O)ccc2[nH]1
2.3	O=C(c1ccc(Oc2ccccc2)cc1)c1cc2ccc(O)cc2[nH]1
> 10	CN1CCC(Oc2ccc(C(=O)c3cc4cc(O)ccc4[nH]3)cc2)CC1
9.9	CC(=O)N1CCC(Oc2ccc(C(=O)c3cc4cc(O)ccc4[nH]3)cc2)CC1
> 10	O=C(c1ccc(Oc2ccccc2)cc1)c1cc2cc(O)ccc2n1S(=O)(=O)c1ccccc1
1.9	O=C(c1ccc(Oc2ccccc2)cc1)c1cc2cc(O)ccc2n1CCO
0.77	CCOC(=O)Cn1c(C(=O)c2ccc(Oc3ccccc3)cc2)cc2cc(O)ccc21
1.8	O=C(O)Cn1c(C(=O)c2ccc(Oc3ccccc3)cc2)cc2cc(O)ccc21

Second part, the compound before the results:

SMILES	IC50 [µM]
COc1ccc(S(=O)(=O)N(CCO)c2ccccc2CN(C)C/C=C/c2ccc(Cl)cc2)cc1	1.6
O=C(c1ccccc1)c1cc2cc(O)ccc2[nH]1	10
O=C(c1ccc(F)cc1)c1cc2cc(O)ccc2[nH]1	> 10
O=C(c1ccc(Cl)cc1)c1cc2cc(O)ccc2[nH]1	> 10
O=C(c1ccc(-c2ccccc2)cc1)c1cc2cc(O)ccc2[nH]1	6.4
O=C(c1cccc(Oc2ccccc2)c1)c1cc2cc(O)ccc2[nH]1	1.7
O=C(c1ccc(Oc2ccccc2)cc1)c1cc2ccccc2[nH]1	7.5
O=C(c1ccc(OC2CCCC2)cc1)c1cc2cc(O)ccc2[nH]1	3.9
O=C(c1ccc(OC2CCCCC2)cc1)c1cc2cc(O)ccc2[nH]1	2.3
O=C(c1ccc(OC2CCOC2)cc1)c1cc2cc(O)ccc2[nH]1 (stereo unspecified)	6.8
O=C(c1ccc(OC2CCNCC2)cc1)c1cc2cc(O)ccc2[nH]1	> 10
Cn1c(C(=O)c2ccc(Oc3ccccc3)cc2)cc2cc(O)ccc21	1.3
O=C(c1ccc(Oc2ccccc2)cc1)c1cc2nc(O)ccc2[nH]1	> 10
O=C(c1ccc(Oc2ccccc2)cc1)c1cc2cc(O)ncc2[nH]1	6.8
